Experiment [1] deals with Escherichia coli. The experiment is described as follows: Antibacterial activity against Escherichia coli ATCC 25922 in absence of methionine. It counts as functional.
Experiment [2] relates to Escherichia coli. The experiment is described as follows: Antibacterial activity against Escherichia coli ATCC 25922 in presence of methionine. The format is functional.
For the next experiment, the system named is Candida albicans. The experiment is described as follows: Antifungal activity against Candida albicans ATCC 90028. It counts as functional.
Experiment [3] deals with T1, Cystathionine beta-lyase MetC (Escherichia coli K-12, UniProt P06721).
T1 sequence (P06721 whole entry): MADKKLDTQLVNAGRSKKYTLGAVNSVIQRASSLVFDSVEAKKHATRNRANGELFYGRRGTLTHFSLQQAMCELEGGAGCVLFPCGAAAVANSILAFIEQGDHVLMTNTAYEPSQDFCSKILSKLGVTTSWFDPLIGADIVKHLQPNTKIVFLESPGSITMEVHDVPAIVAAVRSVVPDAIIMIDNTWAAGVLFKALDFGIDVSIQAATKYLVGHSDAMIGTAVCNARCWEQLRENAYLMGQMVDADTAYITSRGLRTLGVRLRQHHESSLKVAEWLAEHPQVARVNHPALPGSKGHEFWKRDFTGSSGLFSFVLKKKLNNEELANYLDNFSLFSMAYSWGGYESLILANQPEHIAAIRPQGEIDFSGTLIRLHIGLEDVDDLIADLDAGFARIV
The experiment is described as follows: Inhibition of Escherichia coli CBL. Put shortly: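 Purified E. coli CBL (24 nM) in 50 mM TAPS pH 8.5 with 1 mM DTNB, preincubated 10 min at room temperature with inhibitor in DMSO (5% final). Reaction started with 100 µM cystathionine; homocysteine formation followed at 412 nm for 4 min, rate taken from 30-200 s slope. IC50 fitted as a four-parameter logistic from 12 concentrations, triplicate.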

Structures are written as SMILES. ≈ marks a conversion by molar mass, not a printed value.

For `O=C(CSc1nccc(-c2cccs2)n1)c1cc(-c2ccc(Cl)c(Cl)c2)no1`, the MIC with Escherichia coli [1], with Escherichia coli [2] and in the experiment on Candida albicans was > 128 µg/mL throughout. Further, in experiment [3], the IC50 – broadly, the point on the concentration scale where inhibition reaches its midpoint – came to 2.7 µM.

For the compound `CC(=O)NCc1ccc(S(=O)(=O)NN)cc1`, the MIC (in general, the smallest concentration in the dilution series that meets the test's criterion for growth inhibition) in the experiment on Escherichia coli [1] was 64 µg/mL (≈ 263 µM); in the experiment with Escherichia coli [2], 64 µg/mL; against Candida albicans, > 128 µg/mL. In experiment [3], this compound registered an IC50 of 34 µM.

Regarding `COc1c(F)c(F)cc(C(=O)NCC(=O)NN)c1F`, the MIC against Escherichia coli [1], in the experiment on Escherichia coli [2] and in the experiment with Candida albicans was > 128 µg/mL throughout. Moreover, in experiment [3], the half-maximal inhibitory concentration (IC50) was found to be 0.65 µM.

`NNC(=O)CNC(=O)Cc1cccc2ccccc12` registered an IC50 in experiment [3] of 500 µM.

Take `NNC(=O)CNC(=O)c1ccccc1[N+](=O)[O-]`: the figures for the MIC with Escherichia coli [1], with Escherichia coli [2] and in the experiment on Candida albicans were 16 µg/mL (≈ 67.2 µM), 16 µg/mL and 128 µg/mL (≈ 537 µM), respectively. Also, the midpoint of inhibition in experiment [3], the IC50, lay at 4.5 µM.

On to `NNC(=O)CNC(=O)c1ccc([N+](=O)[O-])cc1`, for which the MIC is 32 µg/mL (≈ 134 µM) against Escherichia coli [1], 64 µg/mL in the experiment on Escherichia coli [2] and > 128 µg/mL with Candida albicans. The compound further yielded an IC50 in experiment [3] of 25 µM.

In experiment [3], `NNS(=O)(=O)c1cccc2c(N)cccc12` showed a 50% inhibitory concentration (IC50) of 6 µM.

Turning to `Cc1ccc(S(=O)(=O)NN)cc1`, the MIC in the experiment with Escherichia coli [1] is 32 µg/mL (≈ 172 µM); in the experiment with Escherichia coli [2], 64 µg/mL; with Candida albicans it was 128 µg/mL (≈ 687 µM). Also, it took 2.2 µM to reach half-maximal inhibition in experiment [3] (IC50).

With `O=C(OCc1ccccc1Br)c1cc([N+](=O)[O-])cc2c1-c1ccc([N+](=O)[O-])cc1/C2=N/O`, the MIC was 64 µg/mL (≈ 128 µM) against Escherichia coli [1], 64 µg/mL with Escherichia coli [2] and > 128 µg/mL against Candida albicans. This compound yielded an IC50 in experiment [3] of 0.53 µM.

Consider `NNC(=O)CNC(=O)c1cccc(C(F)(F)F)c1`, for which the MIC in the experiment on Escherichia coli [1], in the experiment with Escherichia coli [2] and in the experiment on Candida albicans was > 128 µg/mL each time. For the same compound, the midpoint of inhibition in experiment [3], the IC50, lay at 37 µM.

Turning to `NNS(=O)(=O)c1ccc(Cl)c(Cl)c1`, 1.8 µM corresponded to half-maximal inhibition in experiment [3] (IC50).

Consider `NNS(=O)(=O)c1ccc(Cl)s1`, for which, in experiment [3], the midpoint of inhibition, the IC50, lay at 6.9 µM.

Regarding `NNC(=O)CNC(=O)c1ccc(C(F)(F)F)cc1`, the MIC against Escherichia coli [1] was 128 µg/mL (≈ 490 µM); in the experiment on Escherichia coli [2] it was 128 µg/mL; with Candida albicans it was > 128 µg/mL. This compound came in with a 50% inhibitory concentration (IC50) in experiment [3] of 15 µM.

Regarding `COc1cccc(OC)c1C(=O)NCC(=O)NN`, the MIC against Escherichia coli [1], with Escherichia coli [2] and in the experiment on Candida albicans was > 128 µg/mL throughout. The IC50 in experiment [3] is 60 µM.

Take `Cc1ccc2nc(-c3ccc(NC(=O)Nc4ccc(Cl)cc4)cc3)sc2c1`: the MIC against Escherichia coli [1], in the experiment with Escherichia coli [2] and with Candida albicans was > 128 µg/mL each time. For the same compound, the half-maximal inhibitory concentration (IC50) in experiment [3] is 16 µM.

As for `Cc1ccccc1NC(=O)C(C(F)(F)F)C(F)(F)F`, the values for the MIC against Escherichia coli [1], with Escherichia coli [2] and in the experiment on Candida albicans were 32 µg/mL (≈ 112 µM), 64 µg/mL and 16 µg/mL (≈ 56.1 µM), respectively. The compound also had an IC50 in experiment [3] of 0.28 µM.

Regarding `NNC(=O)CNC(=O)c1cc([N+](=O)[O-])cc([N+](=O)[O-])c1`, the MIC in the experiment on Escherichia coli [1] was 128 µg/mL (≈ 452 µM); with Escherichia coli [2], 128 µg/mL; against Candida albicans, > 128 µg/mL. The compound also showed an IC50 in experiment [3] of 5.9 µM.

As for `Cc1ccc2nc(-c3ccc(NC(=O)c4ccc(Cl)cc4)cc3)sc2c1`, the MIC in the experiment with Escherichia coli [1], in the experiment on Escherichia coli [2] and with Candida albicans was > 128 µg/mL throughout. The IC50 in experiment [3] turned out to be 200 µM.

Regarding `N#CC(C#N)=C1c2cc(S(=O)(=O)Oc3ccccc3)cc([N+](=O)[O-])c2-c2c1cc(S(=O)(=O)Oc1ccccc1)cc2[N+](=O)[O-]`, the IC50 in experiment [3] was 9 µM.

Regarding `NNC(=O)CNC(=O)c1cc2ccccc2cc1N`, the MIC with Escherichia coli [1], in the experiment on Escherichia coli [2] and in the experiment with Candida albicans was > 128 µg/mL each time. The IC50 in experiment [3] stood at 560 µM.

For `NNS(=O)(=O)c1ccc(-c2ccccn2)s1`, the MIC was 32 µg/mL (≈ 125 µM) with Escherichia coli [1], 32 µg/mL in the experiment with Escherichia coli [2] and > 128 µg/mL in the experiment on Candida albicans. This compound gave an IC50 in experiment [3] of 3.4 µM.

On to `NNC(=O)CNC(=O)c1ccccc1C(F)(F)F`, for which the MIC with Escherichia coli [1], in the experiment on Escherichia coli [2] and with Candida albicans was > 128 µg/mL in each case. The compound further had an IC50 in experiment [3] of 0.079 µM.

In the case of `NNC(=O)CNC(=O)c1cc(N)cc(N)c1`, the minimal inhibitory concentration (MIC) with Escherichia coli [1] was 128 µg/mL (≈ 573 µM); with Escherichia coli [2] it was 128 µg/mL; against Candida albicans, > 128 µg/mL. In experiment [3], this compound returned an IC50 of 82 µM.

These data come from ChEMBL document CHEMBL1141414, “Inhibitors of bacterial cystathionine beta-lyase: leads for new antimicrobial agents and probes of enzyme structure and function” (J Med Chem, 2007).
